Bioassay records as filed in PubChem BioAssay.
Autophagy HCS: alters autophagy in cells; 0.98% of 190,000 active; AID 463193; MEF GFP-LC3 puncta imaging; test concentration mostly 10 µM; calls only at 10 µM (by protocol);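 active = percentage of spot-positive cells more than 3 SD above its plate mean, without a fluorescence outlier flag or 80% toxicity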;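 also: spot-positive cell cutoff set from DMSO-treated cells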
CHOP inhibitor: CHOP inhibition in unfolded protein response | AID 2732 | 3.8% of 220,000 active | inhibition, % at 10 µM | CHO-K1 CHOP-promoter luciferase, tunicamycin-induced, 15-18 h;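 active = compounds that reduced the stress-induced luciferase reporter signal by more than about 70% of percent inhibition, limit read from the data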;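 also: 0% = tunicamycin plus vehicle and 100% = wells without tunicamycin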
Lmaj promast: Leishmania major promastigote growth inhibition. Leishmania major promastigotes, resazurin fluorescence viability. inhibition, % at 10 µM. 9% of 200,000 active; in the data active = inhibition above about 50%;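 also: promastigotes grown with compound for 44 hours at 28 °C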
bCat nuc transl: beta-catenin nuclear translocation modulation. HeLa beta-catenin nuclear translocation, immunofluorescence imaging. AID 1665. nuclear translocation activity, % at 5 µM. 0.3% of 190,000 active;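 active = nuclear translocation activity above 50% at 5 µM, with a well cell count of 50 or more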;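 also: per-cell ratio of nuclear to cytoplasmic median beta-catenin stain intensity; plate controls were DMSO negative control for no effect and GSK-3 inhibitor IX positive control for full effect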
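Test system: HeLa cells, endogenous beta-catenin; Compound: single 5 µM dose plus 0.02–20 µM confirmation series; Times: compound exposure 24 h at 37°C; Signal: fluorescence imaging of beta-catenin antibody stain plus DAPI; Read-out: % activation, nuclear-to-cytoplasmic median beta-catenin signal ratio per cell.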
MT stabilize HCS: stabilizes microtubules in HeLa cells; % tubulin-high responders, % at 10 µM; HeLa tubulin immunostaining HCS, 24 h; share of cells brighter than vehicle mean+2SD; 0.83% of 200,000 active;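 active = plate Z-score above 3 for both tubulin-high and condensed-nucleus cell shares, with cell loss under 80%, at 10 µM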;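 also: anti alpha tubulin signal scored within the nucleus-defined area of each cell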
Dynein transport: blocks dynein driven cargo transport along microtubules; z-score, hits read low; 3617.4 mouse cells, GR-EGFP nuclear translocation imaging; test concentration mostly 20 µM; stimulated with dexamethasone, 1 µM; hits give low values; 0.47% of 220,000 active;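 active = plate z-score of nuclear minus cytoplasmic receptor signal below a set negative limit, without overly bright fluorescence or cell loss, cut at about -3.5 in these data, passing the limit was not always enough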;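 also: z-score of nuclear minus cytoplasmic ring GR-EGFP intensity difference per well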
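medium = tetracycline-free induction medium containing charcoal-stripped FBS | probe or stimulus = dexamethasone, 1.0 µM final | timing = 48 h induction, then 1 h compound, then 30 min agonist, 37 °C | detection = automated 10x imaging of fixed Hoechst-stained cells | read-out basis = nuclear versus cytoplasmic GR-EGFP signal, averaged per well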
* hit, by the source's call; i = inactive; nt = no result shown; + = active, no number. A selection: hits, their analogues and other compounds. The true share with any hit is near 12%.

SMILES	Autophagy HCS	CHOP inhibitor	Lmaj promast	bCat nuc transl	MT stabilize HCS	Dynein transport
CC(N)=O	nt	-4.3	nt	nt	nt	nt
COc1ccc(C2(CNS(=O)(=O)c3ccc(C)cc3)CCOCC2)cc1	nt	7.1	nt	-3.0	nt	-0.879
CC1(C)CC(=O)C(C2C3=C(CC(C)(C)CC3=O)OC3=C2C(=O)CC(C)(C)C3)=C(O)C1	nt	3.0	nt	-2.2	nt	-0.0335
NS(=O)(=O)c1cc2c(cc1Cl)NC=NS2(=O)=O	i	9.4	-5.7	-0.3	3.6	0.523
COc1cc(OC)cc(-c2nc3ccccc3c(=O)n2OC(=O)c2ccc(C)c(C)c2)c1	i	67.8	73.3*	-2.5	1.9	-0.826
C=CCn1c(C)cc(C(=O)CN2NS(=O)(=O)c3ccccc3C2=O)c1C	i	-27.4	32.0	2.1	8.6*	1.64
Cc1ccc(NC(=O)Cn2cccc2)cc1	i	23.2	-6.1	-0.9	3.0	-0.389
CCC(=O)Nc1cc(C(=O)OCC(=O)c2ccccc2)ccc1C	i	-33.2	6.4	nt	6.3	2.63
COc1ccccc1NC(=O)c1ccc(NS(=O)(=O)c2ccc(F)c(F)c2F)cc1	i	22.0	66.0*	-2.3	2.8	0.454
CC(O)CC(C(=O)NNc1ccccc1)C(=O)NNc1ccccc1 (stereo not given)	i	35.3	62.8*	10.2	4.1	-0.0187
CN(c1ccccc1)S(=O)(=O)c1ccc(C(=O)Nc2nnc(C3=COCCO3)o2)cc1	i	-3.3	-4.0	-1.0	1.6	-0.231
CCCc1cc(NCC2CCCO2)n2c(nc3ccccc32)c1C#N (stereo not given)	i	-12.5	77.6*	1.4	0.7	-1.05
Cc1ccccc1NC(=S)N(Cc1ccccc1)Cc1cccnc1	i	17.4	85.8*	-5.2	2.0	-0.271
CS(=O)(=O)N(CC(=O)Nc1ccccc1Cl)c1ccc(Cl)cc1	i	2.4	5.1	-1.8	1.4	-0.0101
COC(=O)CC/C(O)=C1\C(=O)CC(C)(C)CC1=Nc1ccccc1OC	i	-1.3	-4.3	-2.6	16.7*	0.0157
O=C1c2ccccc2C(=O)N1CC(=O)N1c2ccccc2CCc2ccccc21	i	12.6	-2.0	0.6	2.8	-0.163
C/C(=N\NC(=O)CSCc1cccc(Br)c1)c1ccc([N+](=O)[O-])cc1	i	3.3	3.1	0.5	2.4	2.93
Cc1ccc(CN(Cc2ccco2)C(=S)Nc2ccccc2C)cc1	i	40.5	-0.7	-4.9	3.5	-0.201
COc1ccc(CNC(=O)CN(CCC(C)C)S(=O)(=O)c2ccc3c(c2)OCCO3)cc1	i	-8.2	79.8*	0.4	1.3	0.716
Cc1nc(COC(=O)c2ccc(S(=O)(=O)N3CCCC3)cc2)cs1	i	7.5	-3.5	-6.6	5.4	0.372
COC(=O)c1c(-c2cc(C)ccc2C)csc1NC(=O)C1CC=CCC1C(=O)O (stereo not given)	i	20.9	-0.6	-0.7	1.8	-0.635
c1ccc(-c2ccc(OCCCNC3CCCC3)cc2)cc1	i	24.2	100.4*	-0.3	1.4	0.432
O=C(CSCc1ccccc1)N1CCN(Cc2ccc3c(c2)OCO3)CC1	i	10.2	98.5*	-1.4	3.4	0.342
CCCn1c(N)c(N(CCOC)C(=O)/C=C/c2ccc(C(=O)OC)cc2)c(=O)[nH]c1=O	i	-4.4	-3.2	-0.4	3.6	-0.0834
CS(=O)(=O)Cc1nc2ccccc2oc1=O	i	41.1	99.9*	-2.4	2.1	0.036
SMILES	Autophagy HCS	CHOP inhibitor	Lmaj promast	bCat nuc transl	MT stabilize HCS	Dynein transport
COc1ccccc1NC(=O)N(Cc1ccco1)Cc1cc2cc(C)cc(C)c2[nH]c1=O	i	60.9	63.1*	32.8	26.0*	1.77
COc1cc(CN(C)CCc2ccccc2)ccc1OCc1ccccc1	i	15.6	96.0*	-0.3	1.5	2.77
COc1cc(/C=C/C(=O)Nc2cc(S(=O)(=O)N3CCOCC3)ccc2N2CCCC2)cc(OC)c1OC	i	-17.8	8.0	-2.1	7.0	-0.0857
COc1ccc(C(O)c2coc3ccc(O)c(CN(C)C)c23)cc1 (stereo not given)	i	10.5	99.7*	-0.5	1.0	-0.926
CC1CN(C(=O)c2cccn(Cc3c(Cl)cccc3Cl)c2=O)CC(C)O1 (stereo not given)	i	-5.4	-3.9	-0.1	2.0	0.0276
CCOC(=O)CN1C(=O)CCSc2ccc(Cl)cc21	i	23.8	-2.8	-2.3	4.2	0.646
CCCC/C(O)=C1\C(=O)CC(C)(C)CC1=Nc1ccccc1OC	i	-4.2	7.0	-2.0	3.4	0.0179
Cc1ccc(-c2csc3nc(SCC(N)=O)n(Cc4ccccc4)c(=O)c23)cc1	i	-9.9	51.5*	-2.3	2.2	2.42
Cc1nn(-c2ccc(F)cc2)c(C)c1NS(=O)(=O)c1ccc2ccccc2c1	i	-4.9	-0.9	-0.7	25.7*	-0.951
N#CC1=C(N)N(c2ccc(F)cc2)C2=C(C1c1ccc(O)cc1)S(=O)(=O)CC2 (stereo not given)	i	-0.8	0.5	4.2	12.8	0.249
COc1ccc(OCc2nc(N)nc(Nc3ccccc3)n2)cc1	i	16.8	28.3	-1.5	2.3	-0.674
Cc1ccc(/C=C/C(=O)N2CCN(S(=O)(=O)/C=C/c3ccccc3)CC2)o1	nt	-23.6	nt	0.1	nt	-0.971
O=C(O)/C=C/C(=O)Nc1ccc(O)cc1	nt	8.0	nt	-1.5	nt	0.0717
COCCCNC(=O)/C=C/c1cccc(Cl)c1	i	-8.8	-6.0	0.3	1.4	-0.745
Cc1ccc(S(=O)(=O)N(C)C)cc1NC(=S)N1CCN(Cc2ccc3c(c2)OCO3)CC1	i	33.6	84.3*	-3.7	3.4	-0.339
Cn1c2ccccc2c(=O)c2c(=O)n(Cc3ccco3)c(-c3ccc(C(C)(C)C)cc3)nc21	nt	89.3*	nt	-0.4	nt	0.0256
CCN(c1cccc(C)c1)S(=O)(=O)c1ccc2c(c1)CCN2C(C)=O	i	31.9	94.5*	2.5	3.8	-0.879
O=C(O)c1ccc(N/N=C/c2ccc(F)c(F)c2)cc1	i	-18.8	4.4	-1.6	2.9	0.771
CCOC(=O)C1CCC(CNCc2ccccc2C)CC1 (stereo not given)	i	31.1	95.1*	-1.0	nt	-0.45
CC(C)(C)NCC1(CO)SC(N)=NC1=O (stereo not given)	i	5.2	7.0	-3.4	1.3	-0.219
O=C(CN1C(=O)NC2(CCCCCCC2)C1=O)NCc1cccs1	i	-15.1	-2.3	-0.3	2.9	1.42
CCc1nc2oc3cc(OC)ccc3c(=O)c2c(=O)n1Cc1ccccc1	i	-4.2	95.5*	nt	2.5	-1.17
O=C(Cc1ccc(Cl)cc1)Nc1cccc(S(=O)(=O)Nc2ccccc2F)c1	i	42.3	69.1*	1.3	2.0	-0.564
CCOC(=O)CSc1nc(C)nc2c1sc1nc(C)c(C(C)=O)c(-c3ccc(OC)cc3)c12	i	10.0	85.1*	0.3	2.0	-0.368
